# Bioassay records: PubChem BioAssay, Johns Hopkins Ion Channel Center
# KCNQ1 pot: potentiators or activators of KCNQ1 channel, primary screen, cell-based, thallium flux, high-throughput | Potassium voltage-gated channel subfamily KQT member 1 (Homo sapiens), P51787 | CHO-K1 KCNQ1, thallium flux FluxOR fluorescence; stronger effect = higher value | B-score at 10 µM | 310,000 compounds, 0.35% hits;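 active = fluorescence ratio B-score, a plate-corrected score, at least three library SD, with initial intensity B-score within 5 SD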
#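 Doses: Single concentration per compound, DMSO matched to controls | Test system: KCNQ1-transfected CHO-K1 cells | Timing: 90 min dye loading and 20 min compound exposure, both at room temperature | Measured by: Kinetic FluxOR thallium fluorescence, 10-s 1-Hz baseline, 110-s post-stimulus read | Medium: Assay buffer with matched DMSO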
# hERG rescue: hERG rescue from dofetilide block, primary screen, cell-based, CHO-hERG, FluxOR thallium flux, dofetilide IC70; dofetilide IC70 present; activation (rescue from dofetilide block), less the hit threshold, % at 10 µM; 310,000 compounds, 0.51% hits;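 active = activation above the mean of controls blocked by dofetilide plus 5 SD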;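 also: thallium influx through hERG after potassium depolarization seen as dye fluorescence rise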
# KCNK9 inh: KCNK9 potassium channel inhibitors, primary screen, HEK293 cells, thallium flux | 310,000 compounds, 1.2% hits | FluxOR thallium flux fluorescence; stronger effect = lower value | B-score at 10 µM;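 active = ratio B-score over 3 SD below the library mean, with starting fluorescence within 5 SD of its mean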;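 also: negative B-score means less thallium flux so channel inhibition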
# KCNQ1 block: inhibitors of human KCNQ1 channel, primary screen, cell-based, thallium flux, high-throughput; Potassium voltage-gated channel subfamily KQT member 1 (Homo sapiens), P51787; CHO-K1 KCNQ1, FluxOR thallium flux fluorescence; stronger effect = higher value; B-score at 10 µM; 310,000 compounds, 1.3% hits; AID 2642, 2010;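 active = compounds whose thallium flux B-score, printed positive for inhibition, exceeds three library SD while starting fluorescence stays within three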;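 also: channel opened by potassium depolarization with thallium stimulus after 20 min compound exposure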
# KCNK3 block: human KCNK3 channel inhibitors, primary screen, CHO cells, FluxOR thallium flux, B-score; 340,000 compounds, 0.84% hits; B-score at 10 µM; Potassium channel subfamily K member 3 (Homo sapiens), O14649; FluxOR fluorescence; stronger effect = lower value;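 active = B-score under library mean minus 4 SD, starting fluorescence ratio at most library mean plus 5 SD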;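 also: more negative B-score means stronger inhibition of thallium flux through KCNK3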
# KCNQ1 block val: KCNQ1 potassium channel inhibitors, confirmation, cell-based, Tl flux, duplicate; shares compounds with KCNQ1 block; KCNQ1 cell line, FluxOR thallium flux fluorescence; inhibition, % at 10 µM; 1,600 compounds, 93% hits;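 active = primary screen active, with duplicate mean exceeding buffer control mean plus 3 SD of buffer wells, cut at about 28% in these data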;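 also: 0% = buffer control ratio and 100% = XE991 inhibitor control ratio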
# CHO Tl flux: thallium flux effects in parental CHO cells, counter-screen for KCNQ1 inhibitor project, cell-based, Tl flux; parental CHO-K1, FluxOR thallium flux fluorescence ratio; stronger effect = lower value; zero means no signal rise above baseline; 1,600 compounds, 21% hits; fluorescence ratio (Tl flux) at 10 µM; shares compounds with KCNQ1 block;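 active = mean of duplicate thallium-flux fluorescence ratios in parental host cells more than 5 SD below the buffer control mean, cut at about 0.38 in these data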;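 also: ratio is peak minus minimum fluorescence divided by baseline fluorescence; actives read low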
# KCNQ1 ephys val: KCNQ1 channel inhibitors, confirmation, orthogonal assay, cell-based, automated electrophysiology; shares compounds with KCNQ1 block; KCNQ1-CHO cells, automated patch clamp current; calls only at 10 µM; 490 compounds, 20% hits; AID 624120, 2012;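 active = KCNQ1 current drop exceeding 3 SD of negative control wells, seen in both duplicate runs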;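 also: steady state current during a 2 s step from -80 to +40 mV; negative values mean current inhibition and positive values mean potentiation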
# KCNQ2 spec: KCNQ2 channel inhibition, selectivity assay for KCNQ1 inhibitor project, cell-based. shares compounds with KCNQ1 block. KCNQ2 cells, FluxOR thallium flux fluorescence. inhibition, % at 10 µM. 1,600 compounds, 71% hits. AID 651746, 2012;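 active = mean percent inhibition of the KCNQ2 thallium signal more than 5 SD above the buffer-only control wells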;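 also: KCNQ2 expressed in CHO cells; 0% = buffer control wells and 100% = XE-991 inhibitor control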
# KCNQ1-KCNE1 inh: KCNQ1/KCNE1 channel inhibition, selectivity assay for KCNQ1 inhibitor project, CHO-K1 cells, thallium flux, FluxOR. shares compounds with KCNQ1 block. FluxOR thallium flux fluorescence. inhibition, % at 10 µM. 1,600 compounds, 77% hits;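 active = mean percent inhibition of duplicate wells above the buffer-only control mean plus 3 SD of those controls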;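 also: 0% = buffer only wells and 100% = XE-991 inhibitor control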
# Target sequence (P51787 whole entry, looked up): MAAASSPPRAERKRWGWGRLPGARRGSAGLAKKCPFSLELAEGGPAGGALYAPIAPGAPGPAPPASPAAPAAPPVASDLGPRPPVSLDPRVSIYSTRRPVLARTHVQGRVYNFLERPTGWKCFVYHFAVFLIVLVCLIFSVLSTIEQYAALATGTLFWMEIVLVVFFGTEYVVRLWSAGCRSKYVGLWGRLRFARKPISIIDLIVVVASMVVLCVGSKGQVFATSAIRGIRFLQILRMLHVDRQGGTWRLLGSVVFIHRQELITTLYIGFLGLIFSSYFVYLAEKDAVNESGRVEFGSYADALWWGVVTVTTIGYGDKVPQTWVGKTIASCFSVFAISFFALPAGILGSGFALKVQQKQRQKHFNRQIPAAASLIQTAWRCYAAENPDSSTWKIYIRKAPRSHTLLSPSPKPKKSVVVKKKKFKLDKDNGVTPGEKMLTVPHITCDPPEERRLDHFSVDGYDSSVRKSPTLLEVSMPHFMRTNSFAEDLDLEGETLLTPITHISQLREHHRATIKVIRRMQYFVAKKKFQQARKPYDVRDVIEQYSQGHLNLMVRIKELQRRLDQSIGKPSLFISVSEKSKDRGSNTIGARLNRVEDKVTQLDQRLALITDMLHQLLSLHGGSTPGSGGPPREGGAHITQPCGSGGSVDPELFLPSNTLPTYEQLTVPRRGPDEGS
# KCNK9 block conf: KCNK9 potassium channel inhibitors, confirmation, HEK293 cells, thallium flux, duplicate; 4,900 compounds, 43% hits; AID 492992, 2010; inhibition, % at 10 µM; FluxOR thallium flux fluorescence; shares compounds with KCNK9 inh;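 active = thallium signal inhibited by more than 5 SD of the compound-free buffer control wells, on both duplicate plates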;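 also: 0% = assay buffer control wells without compound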
# Kir21 sel: mouse Kir2.1 channel inhibition, confirmation, selectivity assay for KCNK9 modulator project, cell-based, HEK293, thallium flux. AID 492993, 2010. Kir2.1 cells, FluxOR thallium flux fluorescence. inhibition, % at 10 µM. shares compounds with KCNK9 inh. 4,900 compounds, 4% hits;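 active = thallium signal drop more than 5 SD beyond the mean of the no-compound control wells, seen in both duplicate plates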;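 also: signal is fluorescence rise after thallium addition divided by baseline fluorescence; plate controls were assay buffer only for no effect and full block by chlorpromazine control for full effect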
# KCNK9 uninduced: thallium flux in non-induced HEK293 cells, confirmation, counter-screen for KCNK9 inhibitor project, cell-based, second counter screen, non-induced KCNK9-HEK293 | FluxOR thallium flux | shares compounds with KCNK9 inh | AID 492997, 2010 | 4,900 compounds, 40% hits | inhibition, % at 10 µM;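 active = thallium signal drop beyond 5 SD of the untreated control mean, on both duplicate plates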;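 also: plate controls were buffer only IC0 wells for no effect and SID17386958 at its maximal inhibitory level for full effect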
# * marks the source's active call; other numbers are inactive results; i = inactive; . = no result shown; + = active, no number. Rows were chosen to be rich in hits. Some 3.1% of all compounds tested hit in one or more screens of this group.
SMILES,KCNQ1 pot,hERG rescue,KCNK9 inh,KCNQ1 block,KCNK3 block,KCNQ1 block val,CHO Tl flux,KCNQ2 spec,KCNQ1-KCNE1 inh,others
COc1cc(CN2CCCC(C(=O)c3ccc4c5c(cccc35)CC4)C2)cc(OC)c1O (configuration not stated),i,-18,i,i,i,.,.,.,.,KCNK9 block conf=i;Kir21 sel=i;KCNK9 uninduced=i
Cc1ccc(-n2cccn2)c(CN2CCCC(C(=O)c3ccc4c(c3)OCO4)C2)c1 (configuration not stated),i,-17,i,8*,i,66*,0.39,112%*,80%*,KCNK9 block conf=i;Kir21 sel=i;KCNK9 uninduced=i
COc1ccc(S(=O)(=O)N2CCN(c3cccc(C)c3C)CC2)cc1,i,-9,i,9*,i,+,0.35*,i,i,KCNK9 block conf=i;Kir21 sel=i;KCNK9 uninduced=i
CN(C)c1ccc(C=C2SC(=S)NC2=O)cc1,.,.,.,.,i,.,.,.,.,
COc1ccc(-c2nc(NC(=O)c3[nH]c(C)c(C(C)=O)c3C)sc2C)cc1,i,-22,i,14*,-9.9*,97*,0.28*,110%*,180%*,
Cc1cc(OCCn2ccnc2)ccc1C(C)C,i,-10,i,6*,i,0,0.51,64%*,42%*,
CNC(=S)N1CCc2cc(OC)c(OC)cc2C1COc1ccc(F)cc1 (configuration not stated),i,-9,i,i,i,.,.,.,.,
Cc1cc(Cl)ccc1C(=O)C1CCCN(C(=O)c2cc(C(C)C)no2)C1 (configuration not stated),i,-15,i,i,i,.,.,.,.,KCNK9 block conf=i;Kir21 sel=i;KCNK9 uninduced=i
COc1ccc(C2CC(=O)c3cnc(N4CCN(Cc5ccccc5)CC4)nc3C2)cc1 (configuration not stated),i,-6,i,6*,i,68*,0.42,102%*,105%*,
CCOC(=O)CSc1nnc(NC(=O)CN2CCCCC2)s1,i,-5,i,i,i,.,.,.,.,
NC(=O)CSc1nnc(-c2cccs2)n1Cc1ccco1,i,-9,i,i,i,.,.,.,.,
N#Cc1cc2c(nc1SCc1ccccc1)CCCCC2,i,-8,i,i,i,.,.,.,.,
CC(NC(=O)CCn1ccc2cc(S(=O)(=O)N3CCCC3)ccc21)c1ccccc1 (configuration not stated),i,-10,i,i,i,.,.,.,.,
CC(OC(=O)c1cccs1)C(=O)NC1CCCCC1C (configuration not stated),.,.,.,.,i,.,.,.,.,
Cc1ccc(Cn2c(C3CCCN3c3nc(-c4cc(Cl)c(N)c(Cl)c4)cs3)nc3cc(C(=O)NCCCO)ccc32)cc1 (configuration not stated),i,-4,i,i,i,.,.,.,.,
CCOC(=O)c1ccc(N=c2sc(C(=O)OC)cc(=O)n2Cc2ccco2)cc1,i,-7,i,i,i,.,.,.,.,KCNK9 block conf=i;Kir21 sel=i;KCNK9 uninduced=38%*
CN(CC(=O)NC(=O)NCc1ccccc1)Cc1ccc(Cl)c(Cl)c1,i,-9,i,i,i,.,.,.,.,KCNK9 block conf=i;Kir21 sel=i;KCNK9 uninduced=i
Cc1ccc(SCC(=O)O/N=C(\N)c2ccc([N+](=O)[O-])cc2)cc1,i,-10,i,i,i,.,.,.,.,KCNK9 block conf=i;Kir21 sel=i;KCNK9 uninduced=i
Cc1ccc(SCCNC(=S)Nc2ccc(C)c(C)c2)cc1,i,-17,i,8*,i,100*,0.45,i,98%*,KCNQ1 ephys val=i;KCNK9 block conf=i;Kir21 sel=i;KCNK9 uninduced=i
Cc1cc(C)nc(NC(=NCCc2c[nH]c3ccccc23)NC(=O)Nc2ccccc2)n1,i,0,i,7*,i,134*,0.38*,87%*,199%*,KCNK9 block conf=i;Kir21 sel=i;KCNK9 uninduced=i
CS(=O)(=O)c1ncc(Cl)c(C(=O)Nc2ccc(OC(F)F)cc2)n1,i,-21,i,6*,i,74*,0.34*,i,118%*,
Nc1c(C(=O)c2ccccc2)sc2nsc(SCCN3CCCC3)c12,i,-26,i,8*,i,108*,0.21*,i,144%*,KCNK9 block conf=45%*;Kir21 sel=36%*;KCNK9 uninduced=73%*
CC(C)N(C(=O)CN1C(=O)NC(c2ccccc2)(c2ccccc2)C1=O)C(C)C,i,-2,i,i,i,.,.,.,.,
Cc1csc(NC(=O)c2c(O)c3c(n(CC(C)C)c2=O)CCCC3)n1,i,-2,-14*,10*,-9.8*,104*,0.48,108%*,90%*,KCNQ1 ephys val=i;KCNK9 block conf=55%*;Kir21 sel=i;KCNK9 uninduced=35%*
CN1CCN(S(=O)(=O)c2cc([N+](=O)[O-])ccc2Cl)CC1,i,-8,i,i,i,.,.,.,.,
CCOC(=O)c1cnc2ccc(OCC)cc2c1N(C)Cc1ccccc1,i,-12,i,6*,i,148*,0.34*,154%*,198%*,KCNK9 block conf=i;Kir21 sel=i;KCNK9 uninduced=23%*
